Results on 18 molecules are retold here after PubChem BioAssay.

Assay [1] is described as follows: S. cerevisiae growth inhibition in permissive medium (OD615), pilot counter-assay for S. cerevisiae lifespan shortening project, permissive growth control (AID 705;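 active = growth inhibition above 25% in both replicates, a cutoff set 3 SD above the mean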). Particulars: OD615, 24 h, at 10 µM, stronger effect = higher value. The method, boiled down: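 assay system = Saccharomyces cerevisiae strain carrying genetically modified DeaD replicative-lifespan system | technique = absorbance (optical density) at 615 nm | buffer or medium = permissive raffinose/galactose medium | timing = cells pre-grown 4 h, then 24 h compound exposure, 30 °C humidified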

Assay [2] in a line: S. cerevisiae growth inhibition in restrictive medium, OD615, pilot screen, restrictive growth control, yeast lifespan reduction project (AID 706;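 active = growth inhibition above a set limit, 3 SD over mean compound inhibition, in both replicates, cut at about 43% in these data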;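 also: modified DeaD lifespan yeast strain shifted to restrictive glucose medium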). Conditions: OD615, 48 h, at 10 µM, stronger effect = higher value. The method, boiled down: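 System: modified S. cerevisiae. Buffer or medium: CSMM-D glucose medium. Incubation: 4 h pre-growth plus 48 h compound exposure, 30 °C. Detection: absorbance (optical density) measured at 615 nm.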

Assay [3] can be described thus: doxorubicin toxicity protection in MRP-1 cells – H69AR cells, CellTiter-Glo, duplicate, MRP-1 activator project, pilot screen (AID 807;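 active = viability increase at or above a cutoff of the median across tested compounds plus 3 SD, cut at about 8.5% in these data, passing the limit was not always enough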;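 also: compound pretreatment 18-22 h then 72 h combined with doxorubicin; 0% = doxorubicin alone and 100% = vehicle without doxorubicin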). Particulars: H69AR viability with doxorubicin, CellTiter-Glo luminescence; at 10 µM; stronger effect = higher value. On the technique in general: Cellular ATP, detected with luciferase, serves as a proxy for viable cell number.
Assay [4] can be described thus: viability of HCT116 without oncogenic beta-catenin – human colon tumor cells, pilot screen (AID 823).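 Also: 0% = wells killed by 20 µM Hyamine and 100% = untreated DMSO cell wells.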 Conditions: HCT116 beta-catenin knockout viability, CellTiter-Glo, 60 h; at 10 µM; stronger effect = lower value.
Assay [5] is described as follows: viability of PTEN-null HCT116 cells – cell-based, HCT116 clonal line, CellTiter-Glo, pilot screen (AID 824;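 active = viability at or below 27.92% in each of two runs, the all-compound median minus 4 SD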;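 also: 0% = 20 µM Hyamine control and 100% = vehicle cell control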). Conditions: HCT116 PTEN-deleted viability, 60 h, at 10 µM, stronger effect = lower value.
The nature of assay [6]: RAM pathway blockade in budding yeast – dse1pr::URA3 reporter, 5-FOA selection, pilot screen (AID 869;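 active = inhibition over a set limit, the all-compound mean plus 3 SD, in both replicate runs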;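 also: 0% = DMSO wells with no growth and 100% = 10 µM 1-NA-PP1 with full growth; RAM network block rescues cells from 5-FOA so hits raise OD615 growth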). Conditions: S. cerevisiae dse1pr::URA3 5-FOA growth, OD615, 2 d; at 10 µM; stronger effect = higher value; strain carries analog-sensitive mutant Cbk1 kinase.
Assay [7] in a line: RAM signaling pathway blockade in yeast – S. cerevisiae, Pdr1DBD-CYC8 efflux-inhibited sensitized strain, primary screen (AID 1298;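 active = RAM network inhibition above 8.4% in each of two replicates, 3 SD over the compound average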;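 also: 0% = DMSO untreated cells without growth and 100% = 10 µM 1-NA-PP1 full growth; higher means more yeast growth rescued from 5-FOA killing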). Particulars: S. cerevisiae cbk1-as DSE1-URA3 strain, 5-FOA growth OD615, 2 d; at 50 µM; stronger effect = higher value.

As usually defined, the viability is a read-out of living cells in per cent, often relative to untreated cells. Usually inhibition stands for the drop in the measured response relative to a control, in per cent.

The structures appear in SMILES notation. A number with no mark means an inactive call. Results filed as inconclusive are left out. Calls of active or inactive are those of the source.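 The calls were made as follows, unless noted: active = cell viability at or below a set limit in both duplicate runs, the limit being the all-compound median minus 4 SD (cut at about 23% in these data, passing the limit was not always enough); inconclusive = no clear call, values can overlap the other calls; inactive = the rest.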

As to `CCOc1ccc(/C=C\C(C)=N\O)cc1`, the values for the growth inhibition in assay [1] and in assay [2] were -0.67% and 0.775%, respectively. Besides, the viability increase in assay [3] was -2.74%. For the same molecule, the viability in assay [4] is 90.3%; in assay [5], 96.3%. Moreover, in assay [6], the inhibition was 0.065%. In addition, the RAM network inhibition in assay [7] was 2.82%.

For `COC(=O)CSC1=C(C#N)C(c2ccccc2F)CC(=O)N1` (stereo unspecified), the growth inhibition in assay [1] is -9.32%; in assay [2], -6.92%. The viability increase in assay [3] was -2.29%. Also, the viability in assay [4] was 92.6%; in assay [5], 94.1%. For the same molecule, the inhibition in assay [6] is 1.32%. In assay [7], the RAM network inhibition was 0.84%.

Consider `COc1ccc(-c2nnc3ccc(SCC(=O)N4CCCCC4)nn23)cc1OC`, for which the growth inhibition in assay [1] is 3.98%; in assay [2] it was 18.9%. In assay [3], the viability increase is -4.61%. Besides, the viability in assay [4] was 98.3%; in assay [5], 98.9%. Also, the inhibition in assay [6] is 0.24%. For the same molecule, the RAM network inhibition in assay [7] is 2.36%.

As to `CCC(C)NC(=O)CS(=O)Cc1nc(-c2cccc(OC)c2)oc1C` (stereo unspecified), the growth inhibition in assay [1] was -12.5%; in assay [2], -1.45%. Besides, the viability increase in assay [3] is -1.45%. The viability was 98% in assay [4] and 94.5% in assay [5]. Also, in assay [6], the inhibition was 1.23%. Further, in assay [7], the RAM network inhibition was 4.44%.

On to `O=C(Nc1nc(-c2ccccn2)cs1)c1ccc(Cl)s1`, for which the results for the growth inhibition in assay [1] and in assay [2] were 94.1% (active) and 96.8% (active), respectively. For the same molecule, the viability increase in assay [3] was -8.93%. Also, the viability is 10.6% (active) in assay [4] and 22.1% (active) in assay [5]. The inhibition in assay [6] was -1.18%. In addition, the RAM network inhibition in assay [7] was -2.58%.

On to `COc1ccc(C2C(C(=O)Nc3cccc(C)n3)c3ccccc3C(=O)N2C)cc1OC` (stereo unspecified), for which the values for the growth inhibition in assay [1] and in assay [2] were 5.62% and 5.49%, respectively. The viability increase in assay [3] was -1.04%. The viability in assay [4] is 103%; in assay [5], 99.6%. Besides, in assay [6], the inhibition was -0.04%. The RAM network inhibition in assay [7] was 3.5%.

As to `CCn1c2ccccc2c2cc(NC(=O)C3CCN(S(=O)(=O)c4cccs4)CC3)ccc21`, the values for the growth inhibition in assay [1] and in assay [2] were -8.9% and -16.2%, respectively. Moreover, the viability increase in assay [3] is -5.99%. The viability in assay [4] was 59.3%; in assay [5], 66.2%. Further, the inhibition in assay [6] is 0.19%. In addition, the RAM network inhibition in assay [7] was 4.66%.

Consider `CCn1c(=NC(=O)CSC(C)=O)sc2cc(OC)ccc21`, for which the growth inhibition in assay [1] is -22.8%; in assay [2], 7.25%. Besides, in assay [3], the viability increase was -5.19%. The viability in assay [4] is 64.1%; in assay [5], 77.2%. Moreover, the inhibition in assay [6] was 1.25%. For the same molecule, the RAM network inhibition in assay [7] was 2.46%.

As for `O=C(NCCCNCc1ccccc1)c1ccc(/C=N/O)nc1`, the growth inhibition in assay [1] was -8.54%; in assay [2], -12.5%. The viability increase in assay [3] was -1.94%. The viability in assay [4] was 93.2%; in assay [5], 97.9%. Also, the inhibition in assay [6] is 1.73%. For the same molecule, in assay [7], the RAM network inhibition is 3.09%.

As to `O=C(C1CCC(=O)N1Cc1cccnc1)N1CCN(c2ccc(F)cc2)CC1` (stereo unspecified), the growth inhibition in assay [1] is -0.085%; in assay [2], -9.05%. The viability increase in assay [3] is -2.73%. Besides, the viability was 90.1% in assay [4] and 88.4% in assay [5]. In assay [6], the inhibition is 0.585%. Besides, the RAM network inhibition in assay [7] was 5.89%.

Consider `Cc1cc(C)n(C(=O)c2ccc(NC(=O)C3CC3)cc2)n1`, for which the values for the growth inhibition in assay [1] and in assay [2] were -8.57% and -4.89%, respectively. Moreover, in assay [3], the viability increase is 1.99%. The viability in assay [4] was 102%; in assay [5], 91.3%. The inhibition in assay [6] is 1.58%. For the same molecule, in assay [7], the RAM network inhibition is 5.67%.

For `COc1ccc(N(CC(=O)NCc2cccs2)S(=O)(=O)c2c(C)nn(C)c2C)cc1`, the growth inhibition in assay [1] was -2.88%; in assay [2], -15.2%. In addition, the viability increase in assay [3] was -3.49%. The viability in assay [4] was 88.6%; in assay [5], 86.9%. For the same molecule, in assay [6], the inhibition was 0.535%. Also, the RAM network inhibition in assay [7] was -0.27%.

For the molecule `CCOC(=O)c1c(/N=C/N(C)C)sc(C(=O)OC)c1C`, the growth inhibition was -5.39% in assay [1] and 3.21% in assay [2]. The viability increase in assay [3] is -4.56%. The viability was 91.1% in assay [4] and 89.6% in assay [5]. For the same molecule, in assay [6], the inhibition was 0.78%. Further, the RAM network inhibition in assay [7] is 1.45%.

Take `Cc1ccc(Sc2oc(/C=N/n3cnnc3)cc2Br)cc1`: the growth inhibition in assay [1] was 0.63%; in assay [2], 4.41%. The viability increase in assay [3] was -7%. The viability was 6.77% (active) in assay [4] and 6.87% (active) in assay [5]. In addition, the inhibition in assay [6] is 1.4%. Moreover, in assay [7], the RAM network inhibition is 3.27%.

`O=c1[nH]c(=S)[nH]nc1Cc1ccccc1`: the growth inhibition in assay [1] was -10%; in assay [2] it was 13.4%. Moreover, the viability increase in assay [3] was -0.79%. For the same molecule, the viability in assay [4] is 101%; in assay [5] it was 98.2%. In addition, the inhibition in assay [6] is 0.12%. For the same molecule, the RAM network inhibition in assay [7] is 6.46%.

Turning to `COc1cccc(-c2nc(CS(=O)CC(=O)NCc3ccccc3Cl)c(C)o2)c1` (stereo unspecified), the growth inhibition in assay [1] was -0.545%; in assay [2], 5.44%. In assay [3], the viability increase is -3.78%. For the same molecule, the viability is 92.4% in assay [4] and 91.9% in assay [5]. The inhibition in assay [6] was 0.79%. Moreover, in assay [7], the RAM network inhibition is 10%.

Consider `Fc1ccc(Cc2nnc(-c3cccs3)o2)cc1`, for which the growth inhibition in assay [1] was -20.1%; in assay [2] it was -0.63%. Further, in assay [3], the viability increase is 0.11%. Moreover, the viability in assay [4] was 104%; in assay [5], 97.8%. In assay [6], the inhibition was 1.93%. In addition, in assay [7], the RAM network inhibition was 12.2%.

As to `Cc1cc(C)n2c(SCC(=O)Nc3ccccc3)nnc2n1`, the growth inhibition in assay [1] is -7.49%; in assay [2], -9.43%. Moreover, the viability increase in assay [3] was -2.57%. Also, the viability in assay [4] is 102%; in assay [5], 91.4%. The inhibition in assay [6] was 1.94%. Moreover, the RAM network inhibition in assay [7] was -0.67%.
